Data reported in ChEMBL document CHEMBL3351742, “Novel quinazoline-urea analogues as modulators for Aβ-induced mitochondrial dysfunction: design, synthesis, and molecular docking study” (Eur J Med Chem, 2014).

Experiments:
[1] = test system: HT-22; experiment: Inhibition of beta-amyloid peptide-induced mitochondrial permeability transition pore opening in mouse HT22 cells assessed as increase in green/red fluorescence ratio at 5 uM pre-incubated for 10 mins before Abeta peptide addition by JC-1 assay; type: cell-based; parameters: scale not given: the % may be the effect or the level left
How it was run: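 HT-22 mouse hippocampal cells (DMEM, 10% FBS, 37 °C, 5% CO2), 30,000/well seeded a day ahead; loaded with 7.5 μM JC-1 (final) in phenol red-free Opti-MEM for 1 h 15 min at 37 °C, PBS-washed. Compound 5 μM for 10 min, then Aβ1–42 5 μM. Fluorescence read hourly for 3 h, red ex/em 530/580, green 485/530; green/red ratio change relative to Aβ alone (100%).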

[2] = Toxicity against mouse HT22 cells assessed as cell viability at 5 uM after 24 hrs by MTT assay; type: cell-based, HT-22; conditions: read-out: Activity
How it was run: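 HT-22 cells, 5000/well, given compound at 5 μM without Aβ, 24 h at 37 °C. MTT added for 2 h at 37 °C, formazan dissolved in 10% Triton X-100/isopropanol with 0.1 M HCl for 1 h at room temperature; absorbance at 570 nm, vehicle-control values subtracted to derive viability.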

**Q.** Which Activity [1] does the source give for `O=C(Nc1ccc(Cl)c(Cl)c1)Nc1cc2ncncc2cc1OCc1ccccc1` here?
**A.** 73%

**Q.** With `Cc1ccc(NC(=O)Nc2cc3ncncc3cc2OCc2ccc(F)cc2)cc1` as the molecule, how does the Activity [1] read?
**A.** 99.2%

**Q.** With `O=C(Nc1ccccc1F)Nc1cc2ncncc2cc1OCc1ccc(F)cc1` as the molecule, how does the Activity [1] read?
**A.** 80.3%

**Q.** For `O=C(Nc1cccc(F)c1)Nc1cc2ncncc2cc1OCc1cccc(F)c1`, which viability at 24 h, 5 µM [2] is on record?
**A.** 104%

**Q.** What about the Activity [1] of the same molecule?
**A.** 27%

**Q.** What does the source list for `Cc1ccc(NC(=O)Nc2cc3ncncc3cc2OCc2ccccc2F)cc1`?
**A.** viability at 24 h, 5 µM [2]: 131%; Activity [1]: 26.7%

**Q.** With `Cc1ccc(NC(=O)Nc2cc3ncncc3cc2OCc2ccc(Cl)cc2)cc1` as the molecule, how does the Activity [1] read?
**A.** 63%

**Q.** For `O=C(Nc1ccccc1F)Nc1cc2ncncc2cc1OCc1ccccc1Cl`, which viability at 24 h, 5 µM [2] is on record?
**A.** 101%

**Q.** And the Activity [1]?
**A.** 31%

**Q.** Which Activity [1] does the source give for `O=C(Nc1cccc(F)c1)Nc1cc2ncncc2cc1OCc1ccccc1F` here?
**A.** 56.9%

**Q.** What does the source list for `O=C(Nc1cccc(F)c1)Nc1cc2ncncc2cc1OCc1ccccc1`?
**A.** viability at 24 h, 5 µM [2]: 100%; Activity [1]: 38%

**Q.** With `O=C(Nc1cccc(Cl)c1)Nc1cc2ncncc2cc1OCc1ccc(Cl)cc1` as the molecule, how does the Activity [1] read?
**A.** 64%

**Q.** With `Cc1ccc(NC(=O)Nc2cc3ncncc3cc2OCc2ccccc2)cc1` as the molecule, how does the Activity [1] read?
**A.** 154%

**Q.** With `O=C(Nc1ccc(C(F)(F)F)cc1)Nc1cc2ncncc2cc1OCc1ccc(F)cc1` as the molecule, how does the Activity [1] read?
**A.** 81%

**Q.** With `O=C(Nc1cccc(F)c1)Nc1cc2ncncc2cc1OCc1ccc(Cl)cc1` as the molecule, how does the viability at 24 h, 5 µM [2] read?
**A.** 100%

**Q.** What about the Activity [1] of the same molecule?
**A.** 29%

**Q.** For `O=C(Nc1ccc(C(F)(F)F)cc1)Nc1cc2ncncc2cc1OCc1ccc(Cl)cc1`, which Activity [1] is on record?
**A.** 48%

**Q.** For `O=C(Nc1ccc(Cl)c(Cl)c1)Nc1cc2ncncc2cc1OCc1ccc(F)cc1`, which Activity [1] is on record?
**A.** 155%

**Q.** With `O=C(Nc1ccc(Cl)c(Cl)c1)Nc1cc2ncncc2cc1OCc1ccc(Cl)cc1` as the molecule, how does the Activity [1] read?
**A.** 91%

**Q.** For `O=C(Nc1cccc(Cl)c1)Nc1cc2ncncc2cc1OCc1ccc(F)cc1`, which Activity [1] is on record?
**A.** 67.9%

**Q.** For `O=C(Nc1cc2ncncc2cc1OCc1ccccc1F)Nc1cccc2ccccc12`, which viability at 24 h, 5 µM [2] is on record?
**A.** 83%

**Q.** What about the Activity [1] of the same molecule?
**A.** 39.4%

**Q.** With `O=C(Nc1cccc(Cl)c1)Nc1cc2ncncc2cc1OCc1ccccc1F` as the molecule, how does the Activity [1] read?
**A.** 51.4%

**Q.** With `Cc1ccc(NC(=O)Nc2cc3ncncc3cc2OCc2cccc(F)c2)cc1` as the molecule, how does the Activity [1] read?
**A.** 81%

**Q.** For `O=C(Nc1ccccc1F)Nc1cc2ncncc2cc1OCc1ccc(Cl)cc1`, which viability at 24 h, 5 µM [2] is on record?
**A.** 102%

**Q.** And the Activity [1]?
**A.** 24%

**Q.** With `O=C(Nc1ccc(C(F)(F)F)cc1)Nc1cc2ncncc2cc1OCc1ccccc1F` as the molecule, how does the Activity [1] read?
**A.** 68.6%

**Q.** With `O=C(Nc1cc2ncncc2cc1OCc1ccccc1)Nc1cccc2ccccc12` as the molecule, how does the Activity [1] read?
**A.** 76%

**Q.** For `O=C(Nc1cccc(F)c1)Nc1cc2ncncc2cc1OCc1ccc(F)cc1`, which Activity [1] is on record?
**A.** 61.5%

**Q.** With `Cc1ccc(NC(=O)Nc2cc3ncncc3cc2OCc2ccccc2Cl)cc1` as the molecule, how does the Activity [1] read?
**A.** 54.7%
